Assay results gathered from unrelated publications.
Compare with care: the assays were run in different laboratories.
CDK3: Cyclin-dependent kinase 3 (CDK3, Homo sapiens, UniProt Q00526)
CHRM1: Muscarinic acetylcholine receptor M1 (CHRM1, Homo sapiens, UniProt P11229)
CSNK1A1L: Casein kinase I isoform alpha-like (CSNK1A1L, Homo sapiens, UniProt Q8N752)

With `CNC(=O)COc1cc2cc(Nc3nc(N4CCC(C(=O)N(C)C)CC4)ncc3Cl)cc(OC)c2n(C)c1=O` the inhibition was over 90% (B-cell lymphoma 6 protein (BCL6, Homo sapiens, UniProt P41182); target engagement in cells, BRET; HEK-293T; 1 µM).
`COc1ccc2oc(-c3ccc4nc(N)oc4c3)c/c(=N\c3ccccc3NC(=O)CCN)c2c1` gave a remaining binding of 91% (Tyrosine-protein kinase ABL1 (Abl1, Mus musculus, UniProt P00520); binding; 1 µM).
For `CNS(=O)(=O)c1ccc(Nc2ncc(C(F)(F)F)c(N3CCC[C@](C)(O)C3)n2)c(C)c1`, the remaining binding was 49% (CDK3; binding, competition with immobilised ligand; 1 µM).
With `NC/C(=C\F)COc1cccc(Cn2c(=S)[nH]c(=O)c3[nH]cnc32)c1` the inhibition was under 50% (CHRM1; ligand displacement, radioligand; 10 µM).
The inhibition of `C#Cc1cc(-c2cc(Nc3nc(N[C@@H](C)c4ccc(F)cn4)ncc3Cl)n[nH]2)ccc1C=O` is reported as 89.1% (Tyrosine-protein kinase JAK1 (JAK1, Homo sapiens, UniProt P23458); enzyme activity, inhibitor; 0.2 µM).
`Cc1cc(F)cc2c(CCC(=O)N[C@@H]3C(=O)NC[C@H]3O)c(-c3ccc(F)cc3)[nH]c12` gave an inhibition of 14% (CHRM1; cell-free assay; 10 µM).
`Cc1cc(O)c(-c2ccc([C@@H](C)CN(C)C)cc2)c2c1[nH]c(=O)c1sccc12` has an inhibition of -3.37% (Serine/threonine-protein kinase Sgk1 (SGK1, Homo sapiens, UniProt O00141); enzyme activity, inhibitor; 0.1 µM).
The remaining binding of `C1=C/COCc2cc(ccc2OCCN2CCCC2)Nc2nccc(n2)-c2cccc(c2)COC/1` is reported as 99% (CSNK1A1L; binding; 0.1 µM).
`CCCCC(=O)Nc1ccc(-c2ccc3ncn(CCC)c(=O)c3c2)cn1` gave a remaining binding of 99% (CSNK1A1L; binding, competition with immobilised ligand; 0.5 µM).
`Cc1cc(S(=O)(=O)N[C@H]2CC[C@H](CN3CCN(c4ccc(C5CCC(=O)NC5=O)cc4F)CC3)CC2)ccc1Nc1ncc(C(F)(F)F)c(N2CCC[C@](C)(O)C2)n1` (some centres unmarked) has a remaining binding of 63% (CDK3; binding, competition with immobilised ligand; 1 µM).
`CCN1/C(=C/C(C)=O)Sc2ccc(F)cc21` gave an inhibition of 4.3% (Prostaglandin E2 receptor EP2 subtype (PTGER2, Homo sapiens, UniProt P43116); ligand displacement, radioligand; 10 µM).
